Measurements published in ChEMBL document CHEMBL1132135, “Potent, orally absorbed glucagon receptor antagonists” (Bioorg Med Chem Lett, 1999).

Columns and labels:
[1] = Concentration in plasma (portal) following oral dose in rats at 0.25 hr; assay type: ADME, organism-based; details: rat
How it was run: (§1)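 Fasted male Sprague-Dawley rats (300-400 g) were gavaged at 3.0 mg/kg, using a 0.3 mg/mL solution in 5% PEG-400/5% Tween-80/90% water at 10 mL/kg. At each time point animals were CO2-anesthetized. Portal vein blood was drawn first, then cardiac puncture at sacrifice. Samples were heparinized, held at 0 °C for up to 2 h, then centrifuged. Plasma proteins were precipitated with acetonitrile and analyzed by LC/MS/MS.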

[2] = Concentration in plasma (portal) following oral dose in rats at 1 hr; assay type: ADME, organism-based; details: rat; how it was run: as §1
[3] = Concentration in plasma (portal) following oral dose in rats at 2 hr; assay type: ADME, organism-based; details: rat; how it was run: as §1
[4] = Concentration in plasma (systemic) following oral dose in rats at 0.25 hr; assay type: ADME, organism-based; details: rat; how it was run: as §1
[5] = Concentration in plasma (systemic) following oral dose in rats at 1 hr; assay type: ADME, organism-based; details: rat; how it was run: as §1
[6] = Concentration in plasma (systemic) following oral dose in rats at 2 hr; assay type: ADME, organism-based; details: rat; how it was run: as §1
[7] = Concentration in plasma (systemic) following oral dose in mouse at 0.25 hr; assay type: ADME, organism-based
How it was run: (§2)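 Oral gavage in CD1 mice at 50 mg/kg, vehicle 5% PEG-400/5% Tween-80/90% water, 10 mL/kg. At each time point mice were CO2-anesthetized and bled by cardiac puncture at sacrifice. Samples were heparinized, kept at 0 °C for up to 2 h, then centrifuged to plasma. Plasma proteins were precipitated with acetonitrile and analyzed by HPLC.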

[8] = Concentration in plasma (systemic) following oral dose in mouse at 1 hr; assay type: ADME, organism-based; how it was run: as §2
[9] = Concentration in plasma (systemic) following oral dose in mouse at 24 hr; assay type: ADME, organism-based; how it was run: as §2
[10] = Concentration in plasma (systemic) following oral dose in mouse at 2 hr; assay type: ADME, organism-based; how it was run: as §2
[11] = Concentration in plasma (systemic) following oral dose in mouse at 4 hr; assay type: ADME, organism-based; how it was run: as §2
[12] = Concentration in plasma (systemic) following oral dose in mouse at 6 hr; assay type: ADME, organism-based; how it was run: as §2
[13] = molecular target: T1, Glucagon receptor (Mus musculus, UniProt Q61606); test: Binding affinity towards glucagon receptor determined by reduction in binding of 125 I-glucagon to the murine glucagon receptor (mGLUR) expressed on CHO cells in presence of Mg+2; assay type: cell-based
How it was run: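 Mg2+ added at 5 mM, a physiological level, to the binding medium. IC50 reported in µM, with the number of determinations noted; where no IC50 was reached, percent inhibition is given at a single tested concentration.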

[14] = molecular target: T1, Glucagon receptor; test: Binding affinity towards glucagon receptor determined by reduction in binding of [125I]glucagon to the murine glucagon receptor (GGR) expressed on CHO cells in absence of Mg+2; assay type: cell-based
[15] = molecular target: T2, Glucagon receptor (Homo sapiens, UniProt P47871); test: biochemical; assay type: cell-based, CHO
[16] = molecular target: T2, Glucagon receptor; test: Binding affinity towards glucagon receptor determined by reduction in binding of [125I]glucagon to the human glucagon receptor (GGR) expressed on CHO cells in presence of Mg+2; assay type: cell-based
How it was run: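 Radioligand binding to the glucagon receptor was run with 5 mM Mg2+ added, described as a physiological concentration.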

[17] = molecular target: Mitogen-activated protein kinase 14 (Homo sapiens, UniProt Q16539); test: Inhibitory activity against p38-alpha kinase
[18] = Selectivity ratio between the binding value of human glucagon receptor (GGR) with Mg+2 and the value of p38 kinase
[19] = molecular target: T1, Glucagon receptor; test: Binding affinity towards glucagon receptor determined by reduction in binding of 125 I-glucagon to the murine glucagon receptor (mGLUR) expressed on CHO cells in absence of Mg; assay type: cell-based
[20] = molecular target: Glucagon receptor (Mus musculus) (UniProt Q61606); test: Binding affinity towards glucagon receptor determined by reduction in binding of 125 I-glucagon to the murine glucagon receptor (mGLUR) expressed on CHO cells in presence of Mg+2 at 1 uM; assay type: cell-based
Chain of Glucagon receptor (Mus musculus) (Q61606 whole entry): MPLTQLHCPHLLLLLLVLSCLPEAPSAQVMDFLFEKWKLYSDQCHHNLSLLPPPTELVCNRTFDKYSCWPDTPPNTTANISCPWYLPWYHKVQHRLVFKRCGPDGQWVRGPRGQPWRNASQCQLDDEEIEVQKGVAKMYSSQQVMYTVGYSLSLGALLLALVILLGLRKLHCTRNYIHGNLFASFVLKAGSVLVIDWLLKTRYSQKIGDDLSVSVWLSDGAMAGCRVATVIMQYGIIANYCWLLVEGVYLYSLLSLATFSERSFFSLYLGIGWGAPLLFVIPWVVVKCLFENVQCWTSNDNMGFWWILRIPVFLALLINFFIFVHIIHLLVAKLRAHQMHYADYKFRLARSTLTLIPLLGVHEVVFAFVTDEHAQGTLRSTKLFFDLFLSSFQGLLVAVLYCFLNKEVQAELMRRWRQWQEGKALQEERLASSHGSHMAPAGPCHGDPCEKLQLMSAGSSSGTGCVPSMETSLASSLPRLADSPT

T1 sequence (Q61606 whole entry): as above
T2 sequence (P47871 whole entry): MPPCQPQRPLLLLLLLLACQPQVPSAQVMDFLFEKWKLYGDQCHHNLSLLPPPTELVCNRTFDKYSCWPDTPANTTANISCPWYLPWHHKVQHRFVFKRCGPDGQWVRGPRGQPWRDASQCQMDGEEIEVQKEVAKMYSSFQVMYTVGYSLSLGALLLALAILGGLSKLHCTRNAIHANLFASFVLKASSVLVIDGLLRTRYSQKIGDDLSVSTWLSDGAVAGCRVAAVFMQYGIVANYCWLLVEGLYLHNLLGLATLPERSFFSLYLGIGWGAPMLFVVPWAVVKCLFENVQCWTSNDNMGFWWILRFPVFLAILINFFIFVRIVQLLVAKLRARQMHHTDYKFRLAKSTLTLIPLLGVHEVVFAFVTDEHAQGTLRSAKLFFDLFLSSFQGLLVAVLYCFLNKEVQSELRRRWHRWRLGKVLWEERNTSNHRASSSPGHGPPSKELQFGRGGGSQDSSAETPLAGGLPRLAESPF
Chain of Mitogen-activated protein kinase 14 (Q16539 whole entry): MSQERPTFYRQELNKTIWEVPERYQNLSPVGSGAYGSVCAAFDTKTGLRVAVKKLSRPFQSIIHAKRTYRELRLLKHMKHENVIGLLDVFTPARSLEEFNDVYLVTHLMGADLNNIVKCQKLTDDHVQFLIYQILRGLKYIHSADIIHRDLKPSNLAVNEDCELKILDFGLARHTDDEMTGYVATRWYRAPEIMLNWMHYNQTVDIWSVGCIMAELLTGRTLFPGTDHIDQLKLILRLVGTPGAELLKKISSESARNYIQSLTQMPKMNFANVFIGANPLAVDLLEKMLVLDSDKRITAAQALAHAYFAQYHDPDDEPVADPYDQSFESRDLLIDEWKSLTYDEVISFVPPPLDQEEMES

concentration at 0.25 h [1] [nM] | concentration at 1 h [2] [nM] | concentration at 2 h [3] [nM] | concentration at 0.25 h [4] [nM] | concentration at 1 h [5] [nM] | concentration at 2 h [6] [nM] | concentration at 0.25 h [7] [nM] | concentration at 1 h [8] [nM] | concentration at 24 h [9] [nM] | concentration at 2 h [10] [nM] | concentration at 4 h [11] [nM] | concentration at 6 h [12] [nM] | IC50 [13] [µM] | IC50 [14] [µM] | IC50 [15] [µM] | IC50 [16] [µM] | IC50 [17] [µM] | Ratio [18] | IC50 [19] [µM] | inhibition [20] [%] | SMILES
25 | 1240 | 1400 | 9 | 590 | 840 | 1700 | 15200 | 700 | 11700 | 16500 | 13100 | 0.25 | 0.037 | 0.007 | 0.17 | 1.44 | 0.12 |  |  | CCCOc1ccc(Br)cc1-c1cc(-c2ccc(Cl)cc2)[nH]c1-c1ccncc1
 |  |  |  |  |  |  |  |  |  |  |  |  |  | 0.15 | 1.7 | 0.08 | 21.2 | 0.23 | 48 | Clc1ccc(-c2cc(-c3cccc(Br)c3)c(-c3ccncc3)[nH]2)cc1
